According to ChEMBL document CHEMBL1142018, “Discovery and SAR of new benzazepines as potent and selective 5-HT(2C) receptor agonists for the treatment of obesity” (Bioorg Med Chem Lett, 2005):

Key:
[1] = molecular target: T1, 5-hydroxytryptamine receptor 2B (Homo sapiens, UniProt P41595); assay: Effective concentration towards 5-hydroxytryptamine 2B receptors transfected in HEK293 cells was determined by measuring [3H]phosphoinositol release; format: functional, cell-based
Procedure, shortened: (§1)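 Functional agonism at human 5-HT2A, 5-HT2B or 5-HT2C receptors (the 2C as the INI isoform). Receptors were transiently transfected into HEK-293 cells, and the read-out was [³H]phosphoinositol turnover.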

[2] = molecular target: T2, 5-hydroxytryptamine receptor 2A (Homo sapiens, UniProt P28223); assay: Effective concentration towards 5-hydroxytryptamine 2A receptors transfected in HEK293 cells was determined by measuring [3H]phosphoinositol release; format: functional, cell-based; procedure, shortened: as §1
T2 sequence (P28223 whole entry): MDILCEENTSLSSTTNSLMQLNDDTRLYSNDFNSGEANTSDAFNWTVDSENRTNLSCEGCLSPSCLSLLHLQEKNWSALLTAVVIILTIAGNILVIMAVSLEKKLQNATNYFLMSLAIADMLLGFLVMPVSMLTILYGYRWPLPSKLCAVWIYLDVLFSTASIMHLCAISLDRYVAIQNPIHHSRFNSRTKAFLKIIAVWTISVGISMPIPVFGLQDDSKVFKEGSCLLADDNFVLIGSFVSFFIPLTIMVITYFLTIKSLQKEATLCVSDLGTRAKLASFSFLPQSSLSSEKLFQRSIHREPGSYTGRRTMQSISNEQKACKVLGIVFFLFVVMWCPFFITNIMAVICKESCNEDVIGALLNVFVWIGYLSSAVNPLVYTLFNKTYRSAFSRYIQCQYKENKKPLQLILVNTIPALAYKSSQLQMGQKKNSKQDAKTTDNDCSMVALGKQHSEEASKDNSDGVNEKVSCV

[3] = molecular target: T3, 5-hydroxytryptamine receptor 2C (Homo sapiens, UniProt P28335); assay: Effective concentration towards 5-hydroxytryptamine 2C receptors transfected in HEK293 cells was determined by measuring [3H]phosphoinositol release; format: functional, cell-based; procedure, shortened: as §1
T3 sequence (P28335 whole entry): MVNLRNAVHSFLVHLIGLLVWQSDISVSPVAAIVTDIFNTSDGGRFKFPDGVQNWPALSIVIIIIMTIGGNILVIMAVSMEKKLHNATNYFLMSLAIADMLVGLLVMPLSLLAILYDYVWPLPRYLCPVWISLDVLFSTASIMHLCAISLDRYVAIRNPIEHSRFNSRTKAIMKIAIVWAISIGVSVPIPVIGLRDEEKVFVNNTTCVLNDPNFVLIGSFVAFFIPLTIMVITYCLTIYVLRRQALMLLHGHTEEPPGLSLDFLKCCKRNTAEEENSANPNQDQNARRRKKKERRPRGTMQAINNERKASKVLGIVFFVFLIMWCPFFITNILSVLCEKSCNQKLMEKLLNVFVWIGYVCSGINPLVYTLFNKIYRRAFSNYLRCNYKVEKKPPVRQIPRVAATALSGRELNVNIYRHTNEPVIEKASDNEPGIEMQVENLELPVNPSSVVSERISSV

Rattus norvegicus = assay: Effect on food intake after 6 hr of injection of compound by oral gavage and compared to vehicle control rats (n = 8); decreased food intake by range 10-40 mg/kg; format: functional
[4] = molecular target: T2, 5-hydroxytryptamine receptor 2A; assay: Percentage maximum response relative to serotonin towards 5-hydroxytryptamine 2A receptor in HEK293 cells; format: functional, cell-based; procedure, shortened: as §1
[5] = molecular target: T4, 5-hydroxytryptamine receptor 2C (Homo sapiens) (UniProt P28335); assay: Percentage maximum response relative to serotonin towards 5-hydroxytryptamine 2C receptor in HEK293 cells; format: functional, cell-based; procedure, shortened: as §1
T4 sequence (whole entry): T3 sequence (P28335 whole entry)

[6] = molecular target: T1, 5-hydroxytryptamine receptor 2B; assay: Percentage maximum response relative to serotonin towards 5-hydroxytryptamine 2B receptor in HEK293 cells; format: functional, cell-based; procedure, shortened: as §1
[7] = molecular target: T1, 5-hydroxytryptamine receptor 2B; assay: Percentage maximum response relative to serotonin towards 5-hydroxytryptamine 2B receptor at 10 uM concentration in HEK293 cells; format: functional, cell-based
[8] = Rattus norvegicus, po, 6 h, read-out: ED50

T1 sequence (P41595 whole entry, canonical isoform): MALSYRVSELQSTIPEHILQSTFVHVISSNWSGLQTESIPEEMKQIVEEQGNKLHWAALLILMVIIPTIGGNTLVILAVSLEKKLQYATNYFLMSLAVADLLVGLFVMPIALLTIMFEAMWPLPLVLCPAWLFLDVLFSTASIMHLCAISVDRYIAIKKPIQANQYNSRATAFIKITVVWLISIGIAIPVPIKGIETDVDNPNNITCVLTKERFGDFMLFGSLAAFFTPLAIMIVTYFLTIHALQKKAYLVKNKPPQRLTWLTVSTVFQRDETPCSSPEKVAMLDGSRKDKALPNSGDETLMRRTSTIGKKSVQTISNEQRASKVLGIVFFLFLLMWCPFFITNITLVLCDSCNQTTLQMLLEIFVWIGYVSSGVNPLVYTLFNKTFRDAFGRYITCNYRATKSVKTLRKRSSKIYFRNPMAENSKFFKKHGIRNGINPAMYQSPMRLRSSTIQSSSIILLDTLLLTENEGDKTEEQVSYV

| Compound | EC50 ([1]; read-out: EC50) [nM] | EC50 ([2]; read-out: EC50) [nM] | EC50 [3] [nM] | other results |
| --- | --- | --- | --- | --- |
| CC1CNCCc2ccc(Cl)c(Cl)c21 (configuration not stated) | 1800 | 220 | 6 | ED50 (Rattus norvegicus; [8]): 40 mg/kg |
| CC1CNCCc2ccccc21 (configuration not stated) | > 5000 | 1600 | 340 |  |
| Clc1ccc2c(c1)CCNCC2 | 1000 | 90 | 12 | Maximum response [4]: 100%; Maximum response [5]: 85%; Maximum response [6]: 100% |
| CC1CNCCc2ccc(Cl)cc21 (configuration not stated) |  |  |  | ED50 (Rattus norvegicus; [8]): 40 mg/kg |
| CC1CNCCc2c(Cl)cc(Cl)cc21 (configuration not stated) | 840 | 170 | 20 |  |
| COc1cc2c(cc1Br)C(C)CNCC2 (configuration not stated) | 100 | 80 | 5 | ED50 (Rattus norvegicus; [8]): 40 mg/kg |
| CCC1CNCCc2cc(OC)c(Br)cc21 (configuration not stated) | 40 | 100 | 11 |  |
| COc1cc2c(cc1Br)CCNCC2 | 400 | 100 | 8 |  |
| CC1CNCCc2ccc(C(F)(F)F)cc21 (configuration not stated) | 380 | 100 | 7 | ED50 (Rattus norvegicus; [8]): 40 mg/kg |
| CC1CNCCc2ccc(Cl)c(F)c21 (configuration not stated) | > 10000 | 840 | 22 | ED50 (Rattus norvegicus; [8]): 40 mg/kg |
| CC1CNCCc2cc(OCc3ccccc3)c(Br)cc21 (configuration not stated) | > 10000 | 22 | 56 |  |
| CC1CNCCc2cccc(Cl)c21 (configuration not stated) | > 5000 | > 5000 | 930 |  |
| CC1CNCCc2c(Cl)cccc21 (configuration not stated) | > 5000 | > 5000 | 860 |  |
| CC1CNCCc2cc(Cl)ccc21 (configuration not stated) | 530 | 150 | 35 |  |
| CC1CNCCc2cc(O)c(Br)cc21 (configuration not stated) | 190 | 63 | 3 |  |
| COc1cc2c(cc1Br)C(C(C)C)CNCC2 (configuration not stated) | 1000 |  | 160 | EC50 ([2]; hek293): Not Active |
| COc1cc2c(cc1C(F)(F)F)C(C)CNCC2 (configuration not stated) | 130 | 42 | 4 |  |

| Compound | EC50 ([1]; read-out: EC50) [nM] | EC50 ([2]; read-out: EC50) [nM] | EC50 [3] [nM] | other results |
| --- | --- | --- | --- | --- |
| COc1cc2c(cc1Cl)C(C)CNCC2 (configuration not stated) | 140 | 80 | 11 | ED50 (Rattus norvegicus; [8]): 40 mg/kg |
| COc1cc2c(cc1Br)[C@@H](C)CNCC2 | 220 | 80 | 3 |  |
| COc1cc2c(cc1I)C(C)CNCC2 (configuration not stated) | 64 | 61 | 2 | ED50 (Rattus norvegicus): 40 mg/kg |
| COc1ccc2c(c1)CCNCC2C (configuration not stated) |  | > 10000 | 2000 | EC50 ([1]; hek293): Not Active |
| C[C@H]1CNCCc2ccc(Cl)c(Cl)c21 | > 10000 | 2400 | 230 | Maximum response [4]: 100%; Maximum response [5]: 85% |
| CC1CNCCc2ccc(F)cc21 (configuration not stated) | > 10000 | 1600 | 410 |  |
| C[C@H]1CNCCc2ccc(Cl)cc21 |  |  |  | Maximum response [4]: 70%; Maximum response [5]: 100%; Maximum response [6]: 100% |
| CC1CNCCc2cc(Cl)c(Cl)cc21 (configuration not stated) | 78 | 16 | 4 | ED50 (Rattus norvegicus; [8]): 40 mg/kg |
| C[C@@H]1CNCCc2ccc(Cl)cc21 |  |  |  | Maximum response [4]: 70%; Maximum response [5]: 100%; Maximum response [6]: 100% |
| COc1ccc2c(c1)C(C)CNCC2 (configuration not stated) | 780 | 940 | 420 |  |
| C[C@@H]1CNCCc2ccc(Cl)c(Cl)c21 |  | 135 | 3 | Maximum response [4]: 35%; Maximum response [5]: 90%; Maximum response [7]: 25% |
| CCOc1cc2c(cc1Br)C(C)CNCC2 (configuration not stated) | 180 | 110 | 28 |  |
| CC(C)Oc1cc2c(cc1Br)C(C)CNCC2 (configuration not stated) | 230 | 97 | 68 |  |
| COc1cc2c(cc1Br)[C@H](C)CNCC2 | 30 | 30 | 5 |  |
| CC1CNCCc2ccc(Br)cc21 (configuration not stated) | 1500 | 510 | 12 |  |
| CC1CNCCc2cc(F)c(Cl)cc21 (configuration not stated) | 360 | 72 | 7 | ED50 (Rattus norvegicus; [8]): 40 mg/kg |
